Experimental data pooled from the literature.
Each line is one published result; the experiments were not run side by side.
Cell line: MDA-MB-231
Observed: cell growth or viability

Compound	technique	time	quantity	value
COc1c(C)c2c(c(O)c1C/C=C(\C)CCC(=O)O)C(=O)OC2			IC50	1200 nM
C=CCNC1=C2C[C@@H](C)C[C@H](OC)[C@H](O)[C@@H](C)/C=C(\C)[C@H](OC(N)=O)[C@@H](OC)/C=C\C=C(/C)C(=O)NC(=CC1=O)C2=O		72 h	IC50	19500 nM
CC[C@H](C)[C@@H]([C@@H](CC(=O)N1CCC[C@H]1[C@H](OC)[C@@H](C)C(=O)N[C@H](C)[C@@H](O)c1ccccc1)OC)N(C)C(=O)[C@@H](NC(=O)[C@@H](NC)C(C)C)C(C)C	CCK-8		IC50	8.28 nM
CCOP1(=O)CC=Cc2cc(N)ccc2O1 (stereo not drawn)	MTT	72 h	Emax	10 to 15%
CC[C@H](C)[C@@H]([C@@H](CC(=O)N1CCC[C@H]1[C@H](OC)[C@@H](C)C(=O)N[C@H](C)[C@@H](O)c1ccccc1)OC)N(C)C(=O)[C@@H](NC(=O)[C@H](C(C)C)N(C)C(=O)OCc1ccc(NC(=O)[C@H](CCCNC(N)=O)NC(=O)[C@@H](NC(=O)CCOCCOCCOCCOCCC(=O)N[C@@H]2CSSC[C@H](C(=O)O)NC(=O)CNC(=O)[C@@H](CCCNC(=N)N)NC(=O)CNC(=O)[C@@H](C(C)C)NC(=O)CNC(=O)[C@@H](C)NC(=O)[C@@H](CCCNC(=N)N)NC2=O)C(C)C)cc1)C(C)C	resazurin	24 h	IC50	120 nM
COc1ccc(NC(=O)Nc2ccc3c(c2)C=CCP(=O)(O)O3)cc1	MTT	72 h	Emax	50%
CC(=O)N[C@H]1[C@@H](O[C@@H]2O[C@H](C[C@@H](O)[C@H]3O[C@@H](n4ccc(=O)[nH]c4=O)[C@H](O)[C@@H]3O)[C@H](O)[C@H](O)[C@H]2NC(=O)/C=C/CCCCCCCCCC(C)C)O[C@H](CO)[C@@H](O)[C@@H]1O	WST-1		IC50	170 nM
O=C1c2ccccc2-c2c3c(cc4ccnc1c24)OCO3	MTT	75 h	IC50	49000 nM
[C-]#[O+].[C-]#[O+].[C-]#[O+].[C-]#[O+].[C-]#[O+].[C-]#[O+].[C-]#[O+].[C-]#[O+].[C-]#[O+].[C-]#[O+].[Mn].[Mn]	MTT	48 h	IC50	25400 nM
CC(C)=C[C@H]1C[C@H](C)[C@]2(CC[C@]3(C)C[C@H]4[C@H](C(=O)C[C@@]4(C)O)/C(C=O)=C\C[C@H]32)O1			IC50	58.2 nM
N.N.[Cl][Pt][Cl]	MTT	48 h	IC50	40000 nM
N.N.[Cl][Pt][Cl]	MTT		IC50	> 100000 nM
